Reference: ChEMBL document CHEMBL1154862, “Synthesis of potent BACE-1 inhibitors incorporating a hydroxyethylene isostere as central core” (Eur J Med Chem, 2010)

Tests used:
Beta-secretase 1 [1] = target: T1, Beta-secretase 1 (Homo sapiens, UniProt P56817); experiment: Inhibition of BACE1 after 30 mins by homogeneous time resolved fluorescence assay
Cathepsin D = Cathepsin D (Homo sapiens, UniProt P07339); experiment: Inhibition of human liver cathepsin D after 20 mins by homogeneous time resolved fluorescence assay
Cathepsin D, sequence (P07339 65-162 limits assumed): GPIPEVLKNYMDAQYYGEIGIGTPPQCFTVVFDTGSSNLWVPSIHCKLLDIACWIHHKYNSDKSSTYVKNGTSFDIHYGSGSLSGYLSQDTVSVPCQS
Cathepsin D, sequence (P07339 169-412 limits assumed): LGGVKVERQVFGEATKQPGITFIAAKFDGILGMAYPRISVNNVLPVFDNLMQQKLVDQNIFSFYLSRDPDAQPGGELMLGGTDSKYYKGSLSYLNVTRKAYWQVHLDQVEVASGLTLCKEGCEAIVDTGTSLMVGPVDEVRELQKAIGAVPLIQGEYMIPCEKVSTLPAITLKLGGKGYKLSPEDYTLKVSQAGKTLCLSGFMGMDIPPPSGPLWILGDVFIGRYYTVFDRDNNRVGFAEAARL

Beta-secretase 1 [2] = target: T1, Beta-secretase 1; experiment: Inhibition of human BACE1 in HEK293 cells stably co-transfected with mutant APP(swAPP751) assessed as Amyloid beta 1-40 level after 24 hrs by ELISA; assay type: cell-based
Outline: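 HEK-293 cells stably expressing Swedish mutant APP (swAPP751), grown in DMEM with 10% FCS, penicillin/streptomycin and 200 µg/mL hygromycin at 37 °C, 5% CO2. Seeded 2 × 10^4 cells/well, settled overnight, washed once with fresh medium, then inhibitor added (DMSO at most 1% final). Medium collected after 24 h; secreted Aβ1–40 measured by ELISA.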

T1 sequence (P56817 whole entry): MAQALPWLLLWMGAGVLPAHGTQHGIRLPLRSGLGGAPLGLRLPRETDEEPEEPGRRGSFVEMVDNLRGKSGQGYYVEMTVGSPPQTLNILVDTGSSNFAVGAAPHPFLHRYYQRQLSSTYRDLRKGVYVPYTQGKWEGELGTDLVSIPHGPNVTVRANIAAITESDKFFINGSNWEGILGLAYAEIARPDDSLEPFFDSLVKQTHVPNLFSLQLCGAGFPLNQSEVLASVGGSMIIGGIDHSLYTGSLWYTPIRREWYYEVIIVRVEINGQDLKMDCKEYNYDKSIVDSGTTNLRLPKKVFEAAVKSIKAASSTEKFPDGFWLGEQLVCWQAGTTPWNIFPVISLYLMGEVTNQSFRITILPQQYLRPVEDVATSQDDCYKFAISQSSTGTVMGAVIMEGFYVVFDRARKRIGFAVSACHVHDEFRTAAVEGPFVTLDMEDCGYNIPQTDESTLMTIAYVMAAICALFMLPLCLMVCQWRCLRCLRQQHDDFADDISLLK

IC50 (Beta-secretase 1 [1]) | IC50 (Cathepsin D) | IC50 (Beta-secretase 1 [2]) | Compound
10000 nM | 0.63 nM | – | CSCC[C@H](NC(=O)[C@@H](NC(=O)OC(C)(C)C)C(C)C)C(=O)N[C@@H](COCc1cc(F)cc(F)c1)[C@@H](O)C[C@@H](C)C(=O)N[C@H](C(=O)NCc1ccccc1)C(C)C
– | 210 nM | 4500 nM | CC(C)[C@H](NC(=O)[C@H](C)C[C@H](O)[C@H](COCc1cc(F)cc(F)c1)NC(=O)c1cc(C(=O)N[C@H](C)c2ccccc2)cc(N(C)S(C)(=O)=O)c1)C(=O)NCc1ccccc1
10 nM | 120 nM | 340 nM | CC(C)[C@H](NC(=O)[C@@H](C)C[C@H](O)[C@H](COc1cc(F)cc(F)c1)NC(=O)c1cc(C(=O)N[C@H](C)c2ccccc2)cc(N(C)S(C)(=O)=O)c1)C(=O)NCc1ccccc1
3.6 nM | 41 nM | 1000 nM | CC(C)[C@H](NC(=O)[C@H](C)C[C@H](O)[C@H](COCc1ccccc1)NC(=O)c1cc(C(=O)N[C@H](C)c2ccccc2)cc(N(C)S(C)(=O)=O)c1)C(=O)NCc1ccccc1
1260 nM | > 5000 nM | – | CNC(=O)c1cc(C(=O)N[C@@H](COCc2cc(F)cc(F)c2)[C@@H](O)C[C@@H](C)C(=O)N[C@H](C(=O)NCc2ccccc2)C(C)C)cc(N(C)S(C)(=O)=O)c1
> 10000 nM | > 5000 nM | – | C[C@H](C[C@H](O)[C@H](COCc1cc(F)cc(F)c1)NC(=O)c1cc(C(=O)N[C@H](C)c2ccccc2)cc(N(C)S(C)(=O)=O)c1)C(=O)NC1CC1
3.1 nM | 59 nM | 160 nM | CC(C)[C@H](NC(=O)[C@H](C)C[C@H](O)[C@H](COc1cc(F)cc(F)c1)NC(=O)c1cc(C(=O)N[C@H](C)c2ccccc2)cc(N(C)S(C)(=O)=O)c1)C(=O)NCc1ccccc1
